ChEMBL document CHEMBL1144123, “Activity of triterpenoid glycosides from the root bark of Mussaenda macrophylla against two oral pathogens” (1999)
Values after ≈ are worked out from the molar mass of the structure shown. Active and inactive are the calls of the source. The rule behind the calls is not given here.

Columns and labels:
Porphyromonas gingivalis = test: Antibacterial activity against Porphyromonas gingivalis after 48 hrs by microtiter plate method; type: functional
Summary of the method: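 Broth microdilution in trypticase soy broth-yeast extract with 0.05% cysteine hydrochloride, menadione (0.02 μg/mL), hemin (5 μg/mL) and 0.02% potassium nitrate. Inoculum 5 × 10^5 CFU/mL; serially diluted test agent, triplicates per concentration. Incubated anaerobically (10% H₂, 5% CO₂, 85% N₂), 37 °C, 48 h. Turbidity read at 650 nm; MIC = lowest concentration keeping absorbance <0.05.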

Streptococcus mutans = test: Antibacterial activity against Streptococcus mutans after 48 hrs by microtiter plate method; type: functional
Summary of the method: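 Brain-heart infusion broth, inoculum 5 × 10^6 CFU/mL, serial dilutions of test agent in triplicate per concentration, 37 °C for 48 h. Controls were inoculated medium without test agent; blanks were uninoculated medium. Growth read spectrophotometrically at 650 nm; MIC taken as minimum concentration limiting turbidity to <0.05 absorbance.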

| Structure (SMILES) | MIC (Porphyromonas gingivalis) [µg/mL] | MIC (Streptococcus mutans) [µg/mL] | Activity (Porphyromonas gingivalis) |
| --- | --- | --- | --- |
| CC1(C)CC[C@]2(C(=O)O)CC[C@]3(C)C(=CC[C@@H]4[C@@]5(C)CC[C@H](O)C(C)(C)[C@@H]5CC[C@]43C)[C@@H]2C1 [OLEANOLIC_ACID] | 625 (≈ 1370 µM) | – | – |
| N=C(NCCCCCCNC(=N)NC(=N)Nc1ccc(Cl)cc1)NC(=N)Nc1ccc(Cl)cc1 [CHLORHEXIDINE] | 0.312 (≈ 0.617 µM) | 0.312 (≈ 0.617 µM) | – |
| O=c1c(O)c(-c2cc(O)c(O)c(O)c2)oc2cc(O)cc(O)c12 | – | – | Active |
| COc1cc(O)c2c(=O)c(O)c(-c3ccc(O)cc3)oc2c1 | – | – | Active |
| C[C@@H]1O[C@@H](OC(=O)[C@]23CCC(C)(C)C[C@H]2C2=CC[C@@H]4[C@@]5(C)C[C@H](O)[C@H](O[C@@H]6O[C@H](CO)[C@@H](O)[C@H](O)[C@H]6O)C(C)(C)[C@@H]5[C@H](O)C[C@@]4(C)[C@]2(C)C[C@H]3O)[C@H](O)[C@H](O)[C@H]1O | 312 (≈ 384 µM) | > 1250 | – |
| O=c1c(O)c(-c2ccc(O)cc2)oc2cc(O)cc(O)c12 | – | – | Active |
| CC(=O)O[C@H]1CC[C@]2(C)[C@H]3CC=C4[C@@H]5CC(C)(C)CC[C@]5(C)CC[C@@]4(C)[C@]3(C)C[C@@H](O)[C@H]2C1(C)C | 78 (≈ 161 µM) | > 1250 | – |
| CC(=O)O[C@H]1CC[C@]2(C)[C@H]3CC=C4[C@@H]5CC(C)(C)CC[C@]5(C(=O)O)CC[C@@]4(C)[C@]3(C)CC[C@H]2C1(C)C [ACETYL OLEANOLIC ACID] | 39 (≈ 78.2 µM) | > 1250 | – |
| C/C(=C\C=C\[C@@H](C)[C@H]1CC[C@@]2(C)[C@@H]3CC[C@H]4C(C)(C)[C@@H](O[C@H]5O[C@@H](CO)[C@H](O)[C@@H](O[C@@H]6O[C@H](CO)[C@@H](O)[C@H](O)[C@H]6O)[C@@H]5O[C@@H]5O[C@H](CO[C@H]6O[C@@H](CO)[C@H](O)[C@@H](O)[C@@H]6O)[C@@H](O)[C@H](O)[C@H]5O[C@@H]5O[C@@H](C)[C@H](O)[C@@H](O)[C@H]5O)CC[C@@]45C[C@@]35CC[C@]12C)C(=O)O | 156 (≈ 125 µM) | > 1250 | – |
| C[C@@H]1O[C@@H](OC(=O)[C@]23CCC(C)(C)C[C@H]2C2=CC[C@@H]4[C@@]5(C)C[C@H](O)[C@H](O[C@@H]6O[C@H](CO)[C@@H](O)[C@H](O)[C@H]6O)[C@@](C)(CO)[C@@H]5[C@H](O)C[C@@]4(C)[C@]2(C)C[C@H]3O)[C@H](O)[C@H](O)[C@H]1O | 78 (≈ 94.1 µM) | > 1250 | – |
| CC1(C)CC[C@]2(C(=O)O[C@@H]3O[C@H](CO)[C@@H](O)[C@H](O)[C@H]3O)[C@H](O)C[C@]3(C)C(=CC[C@@H]4[C@@]5(C)C[C@H](O)[C@H](O)C(C)(C)[C@@H]5[C@H](O)C[C@]43C)[C@@H]2C1 | 312 (≈ 468 µM) | > 1250 | – |
